ChEMBL document CHEMBL5058577, “EUbOPEN Chemogenomics Library 2 (Multiplex)” (2022)

Test system: HEK-293T
Test: Multiplex assay against HEK293T
Type: toxicity, cell-based
Conditions: human
Outline: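 Live cells were stained at seeding with Hoechst33342, BioTracker Green Microtubule Cytoskeleton Dye, MitoTracker Red and Annexin V Alexa Fluor 680, then imaged on a CQ1 microscope at 37°C and 5% CO2 after compound addition. CellPathfinder machine-learning gating split cells into Hoechst high-intensity objects or normal cells. Normal cells were split into healthy, pyknosed or fragmented nuclei, and pyknosed cells into mitotic or apoptotic. Tubulin, mitochondrial-mass and membrane-permeability phenotypes are per cents of healthy-nucleus cells.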

[1] = 12 h, 1 µM, compound concentration 1 uM, replicate 1
[2] = 12 h, 1 µM, compound concentration 1 uM, replicate 2
[3] = 12 h, 10 µM, compound concentration 10 uM, replicate 1
[4] = 12 h, 10 µM, compound concentration 10 uM, replicate 2
[5] = 24 h, 1 µM, compound concentration 1 uM, replicate 1
[6] = 24 h, 1 µM, compound concentration 1 uM, replicate 2
[7] = 24 h, 10 µM, compound concentration 10 uM, replicate 1
[8] = 24 h, 10 µM, compound concentration 10 uM, replicate 2
[9] = 48 h, 1 µM, compound concentration 1 uM, replicate 1
[10] = 48 h, 1 µM, compound concentration 1 uM, replicate 2
[11] = 48 h, 10 µM, compound concentration 10 uM, replicate 1
[12] = 48 h, 10 µM, compound concentration 10 uM, replicate 2

CC(C)(C)c1cc(NC(=O)Nc2ccc(-c3cn4c(n3)sc3cc(OCCN5CCOCC5)ccc34)cc2)no1 [QUIZARTINIB]
Population Apoptotic (%) [1]: 27% | Population Fragmented Nuclei (%) [1]: 5% | Population Healthy Nuclei (%) [1]: 83% | Population Hoechst High Intensity Objects (%) [1]: 10% | Population Membrane Permeable-Phenotype (%) [1]: 0% | Population Mitochondria Different-Phenotype (%) [1]: 40% | Population Mitotic Cells (%) [1]: 72% | Population Normal (%) [1]: 89% | Population Pyknosed Nuclei (%) [1]: 11% | Population Tubulin-Different-Phenotype (%) [1]: 35% | Total Cell Count [1]: 377 | Population Apoptotic (%) [2]: 34% | Population Healthy Nuclei (%) [2]: 80% | Population Hoechst High Intensity Objects (%) [2]: 6% | Population Mitochondria Different-Phenotype (%) [2]: 58% | Population Mitotic Cells (%) [2]: 65% | Population Normal (%) [2]: 93% | Population Pyknosed Nuclei (%) [2]: 14% | Population Tubulin-Different-Phenotype (%) [2]: 26% | Total Cell Count [2]: 345 | Population Apoptotic (%) [3]: 53% | Population Fragmented Nuclei (%) [3]: 7% | Population Healthy Nuclei (%) [3]: 71% | Population Hoechst High Intensity Objects (%) [3]: 23% | Population Membrane Permeable-Phenotype (%) [3]: 0% | Population Mitochondria Different-Phenotype (%) [3]: 78% | Population Mitotic Cells (%) [3]: 46% | Population Normal (%) [3]: 76% | Population Pyknosed Nuclei (%) [3]: 21% | Population Tubulin-Different-Phenotype (%) [3]: 68% | Total Cell Count [3]: 324 | Population Apoptotic (%) [4]: 73% | Population Hoechst High Intensity Objects (%) [4]: 12% | Population Mitochondria Different-Phenotype (%) [4]: 81% | Population Mitotic Cells (%) [4]: 26% | Population Normal (%) [4]: 87% | Population Tubulin-Different-Phenotype (%) [4]: 63% | Total Cell Count [4]: 293 | Population Apoptotic (%) [5]: 41% | Population Fragmented Nuclei (%) [5]: 7% | Population Healthy Nuclei (%) [5]: 84% | Population Hoechst High Intensity Objects (%) [5]: 6% | Population Membrane Permeable-Phenotype (%) [5]: 0% | Population Mitochondria Different-Phenotype (%) [5]: 26% | Population Mitotic Cells (%) [5]: 58% | Population Normal (%) [5]: 93% | Population Pyknosed Nuclei (%) [5]: 7% | Population Tubulin-Different-Phenotype (%) [5]: 21% | Total Cell Count [5]: 491 | Population Apoptotic (%) [6]: 38% | Population Fragmented Nuclei (%) [6]: 5% | Population Hoechst High Intensity Objects (%) [6]: 4% | Population Mitochondria Different-Phenotype (%) [6]: 40% | Population Mitotic Cells (%) [6]: 61% | Population Normal (%) [6]: 95% | Population Pyknosed Nuclei (%) [6]: 10% | Population Tubulin-Different-Phenotype (%) [6]: 17% | Total Cell Count [6]: 440 | Population Apoptotic (%) [7]: 62% | Population Fragmented Nuclei (%) [7]: 8% | Population Healthy Nuclei (%) [7]: 79% | Population Hoechst High Intensity Objects (%) [7]: 16% | Population Membrane Permeable-Phenotype (%) [7]: 0% | Population Mitochondria Different-Phenotype (%) [7]: 63% | Population Mitotic Cells (%) [7]: 37% | Population Normal (%) [7]: 83% | Population Pyknosed Nuclei (%) [7]: 12% | Population Tubulin-Different-Phenotype (%) [7]: 57% | Total Cell Count [7]: 413 | Population Apoptotic (%) [8]: 69% | Population Fragmented Nuclei (%) [8]: 9% | Population Healthy Nuclei (%) [8]: 78% | Population Hoechst High Intensity Objects (%) [8]: 9% | Population Mitochondria Different-Phenotype (%) [8]: 75% | Population Mitotic Cells (%) [8]: 30% | Population Normal (%) [8]: 90% | Population Pyknosed Nuclei (%) [8]: 11% | Population Tubulin-Different-Phenotype (%) [8]: 50% | Total Cell Count [8]: 321 | Population Apoptotic (%) [9]: 21% | Population Fragmented Nuclei (%) [9]: 12% | Population Healthy Nuclei (%) [9]: 80% | Population Hoechst High Intensity Objects (%) [9]: 3% | Population Membrane Permeable-Phenotype (%) [9]: 2% | Population Mitochondria Different-Phenotype (%) [9]: 11% | Population Mitotic Cells (%) [9]: 78% | Population Normal (%) [9]: 96% | Population Pyknosed Nuclei (%) [9]: 6% | Population Tubulin-Different-Phenotype (%) [9]: 15% | Total Cell Count [9]: 851 | Population Fragmented Nuclei (%) [10]: 10% | Population Healthy Nuclei (%) [10]: 82% | Population Hoechst High Intensity Objects (%) [10]: 2% | Population Membrane Permeable-Phenotype (%) [10]: 0% | Population Mitochondria Different-Phenotype (%) [10]: 24% | Population Normal (%) [10]: 97% | Population Tubulin-Different-Phenotype (%) [10]: 18% | Total Cell Count [10]: 566 | Population Apoptotic (%) [11]: 57% | Population Fragmented Nuclei (%) [11]: 9% | Population Healthy Nuclei (%) [11]: 77% | Population Hoechst High Intensity Objects (%) [11]: 9% | Population Membrane Permeable-Phenotype (%) [11]: 1% | Population Mitochondria Different-Phenotype (%) [11]: 40% | Population Mitotic Cells (%) [11]: 42% | Population Normal (%) [11]: 90% | Population Pyknosed Nuclei (%) [11]: 12% | Population Tubulin-Different-Phenotype (%) [11]: 35% | Total Cell Count [11]: 583 | Population Apoptotic (%) [12]: 58% | Population Fragmented Nuclei (%) [12]: 11% | Population Healthy Nuclei (%) [12]: 73% | Population Hoechst High Intensity Objects (%) [12]: 12% | Population Membrane Permeable-Phenotype (%) [12]: 0% | Population Mitochondria Different-Phenotype (%) [12]: 59% | Population Mitotic Cells (%) [12]: 41% | Population Normal (%) [12]: 87% | Population Pyknosed Nuclei (%) [12]: 14% | Population Tubulin-Different-Phenotype (%) [12]: 37% | Total Cell Count [12]: 392
